Several values for one entry are separate records, joined by “and”; a condition that tells them apart may be missing. Equal entries are not always repeated.
Tested on: HEK-293T
Test: Multiplex assay against HEK293T
Assay type: toxicity, cell-based
Details: human, number of replicates 2
In short: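 At seeding, live cells were stained with Hoechst33342, BioTracker Green Microtubule Cytoskeleton Dye, MitoTracker Red and Annexin V Alexa Fluor 680. After compound addition they were imaged on a CQ1 microscope at 37°C and 5% CO2, and CellPathfinder machine-learning gating sorted them into Hoechst high-intensity objects or normal cells, with normal cells further split into healthy, pyknosed or fragmented nuclei and pyknosed cells into mitotic or apoptotic. Tubulin, mitochondrial-mass and membrane-permeability phenotypes are given as per cents of cells with healthy nuclei.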

[1] = 12 h, 1 µM, compound concentration 1 uM
[2] = 12 h, 10 µM, compound concentration 10 uM
[3] = 24 h, 1 µM, compound concentration 1 uM
[4] = 24 h, 10 µM, compound concentration 10 uM
[5] = 48 h, 1 µM, compound concentration 1 uM
[6] = 48 h, 10 µM, compound concentration 10 uM

For `C=CC(=O)Nc1ccc2[nH]c(=O)n(C3CCN(Cc4ccc(-c5ccc6c(c5)NC(=O)CO6)cc4)CC3)c2c1` [RL2578], the “Population Apoptotic (%)” value [1] was 38% and 52%, the “Population Fragmented Nuclei (%)” value [1] was 3% and the “Population Healthy Nuclei (%)” value [1] was 85%. The “Population Hoechst High Intensity Objects (%)” value [1] was 8% and 6%, the “Population Membrane Permeable-Phenotype (%)” value [1] was 4% and 5% and the “Population Mitochondria Different-Phenotype (%)” value [1] was 17%. For the same compound, the “Population Mitotic Cells (%)” value [1] was 61% and 47%, the “Population Normal (%)” value [1] was 91% and 93% and the “Population Pyknosed Nuclei (%)” value [1] was 10% and 11%. The “Population Tubulin-Different-Phenotype (%)” value [1] was 66% and 57%, the “Total Cell Count” value [1] was 749 and 364 and the “Population Apoptotic (%)” value [2] was 39% and 60%. For the same compound, the “Population Fragmented Nuclei (%)” value [2] was 2% and 1%, the “Population Healthy Nuclei (%)” value [2] was 92% and 89% and the “Population Hoechst High Intensity Objects (%)” value [2] was 6% and 10%. The “Population Membrane Permeable-Phenotype (%)” value [2] was 10% and 6%, the “Population Mitochondria Different-Phenotype (%)” value [2] was 39% and the “Population Mitotic Cells (%)” value [2] was 60% and 40%. The “Population Normal (%)” value [2] was 93% and 89%, the “Population Pyknosed Nuclei (%)” value [2] was 4% and 8% and the “Population Tubulin-Different-Phenotype (%)” value [2] was 97% and 96%. The “Total Cell Count” value [2] was 579 and 597, the “Population Apoptotic (%)” value [3] was 44% and 59% and the “Population Fragmented Nuclei (%)” value [3] was 6% and 4%. The “Population Healthy Nuclei (%)” value [3] was 86% and 88%, the “Population Hoechst High Intensity Objects (%)” value [3] was 4% and the “Population Membrane Permeable-Phenotype (%)” value [3] was 4% and 3%. For the same compound, the “Population Mitochondria Different-Phenotype (%)” value [3] was 7% and 9%, the “Population Mitotic Cells (%)” value [3] was 56% and 40% and the “Population Normal (%)” value [3] was 95%. The “Population Pyknosed Nuclei (%)” value [3] was 6% and 7%, the “Population Tubulin-Different-Phenotype (%)” value [3] was 42% and 38% and the “Total Cell Count” value [3] was 1138 and 534. For the same compound, the “Population Apoptotic (%)” value [4] was 53% and 81%, the “Population Fragmented Nuclei (%)” value [4] was 3% and 4% and the “Population Healthy Nuclei (%)” value [4] was 93% and 90%. For the same compound, the “Population Hoechst High Intensity Objects (%)” value [4] was 8% and 9%, the “Population Membrane Permeable-Phenotype (%)” value [4] was 5% and 2% and the “Population Mitochondria Different-Phenotype (%)” value [4] was 35% and 46%. The “Population Mitotic Cells (%)” value [4] was 46% and 18%, the “Population Normal (%)” value [4] was 91% and 90% and the “Population Pyknosed Nuclei (%)” value [4] was 2% and 4%. The “Population Tubulin-Different-Phenotype (%)” value [4] was 90% and 94%, the “Total Cell Count” value [4] was 626 and 621 and the “Population Apoptotic (%)” value [5] was 16% and 19%. For the same compound, the “Population Fragmented Nuclei (%)” value [5] was 15% and 13%, the “Population Healthy Nuclei (%)” value [5] was 81% and 82% and the “Population Hoechst High Intensity Objects (%)” value [5] was 8% and 7%. For the same compound, the “Population Membrane Permeable-Phenotype (%)” value [5] was 6% and 4%, the “Population Mitochondria Different-Phenotype (%)” value [5] was 0% and 2% and the “Population Mitotic Cells (%)” value [5] was 83% and 80%. For the same compound, the “Population Normal (%)” value [5] was 91% and 92%, the “Population Pyknosed Nuclei (%)” value [5] was 2% and 3% and the “Population Tubulin-Different-Phenotype (%)” value [5] was 18% and 21%. The “Total Cell Count” value [5] was 2736 and 1194, the “Population Apoptotic (%)” value [6] was 32% and 60% and the “Population Fragmented Nuclei (%)” value [6] was 11% and 7%. For the same compound, the “Population Healthy Nuclei (%)” value [6] was 84% and 86%, the “Population Hoechst High Intensity Objects (%)” value [6] was 13% and the “Population Membrane Permeable-Phenotype (%)” value [6] was 3% and 1%. The “Population Mitochondria Different-Phenotype (%)” value [6] was 15% and 25%, the “Population Mitotic Cells (%)” value [6] was 67% and 40% and the “Population Normal (%)” value [6] was 86%. For the same compound, the “Population Pyknosed Nuclei (%)” value [6] was 4% and 6%, the “Population Tubulin-Different-Phenotype (%)” value [6] was 71% and 82% and the “Total Cell Count” value [6] was 795 and 718.
For `O=C(NCc1ccc(F)cc1)N1CCN2C(=O)OC(c3ccccc3)(c3ccccc3)C2C1` (stereo unspecified), the “Population Apoptotic (%)” value [1] was 56% and 58%, the “Population Fragmented Nuclei (%)” value [1] was 5% and 3% and the “Population Healthy Nuclei (%)” value [1] was 82% and 77%. The “Population Hoechst High Intensity Objects (%)” value [1] was 8% and 6%, the “Population Membrane Permeable-Phenotype (%)” value [1] was 6% and 1% and the “Population Mitochondria Different-Phenotype (%)” value [1] was 18% and 19%. The “Population Mitotic Cells (%)” value [1] was 43% and 41%, the “Population Normal (%)” value [1] was 91% and 93% and the “Population Pyknosed Nuclei (%)” value [1] was 11% and 19%. The “Population Tubulin-Different-Phenotype (%)” value [1] was 76% and 63%, the “Total Cell Count” value [1] was 761 and 454 and the “Population Apoptotic (%)” value [2] was 72% and 41%. For the same compound, the “Population Fragmented Nuclei (%)” value [2] was 2%, the “Population Healthy Nuclei (%)” value [2] was 75% and 85% and the “Population Hoechst High Intensity Objects (%)” value [2] was 7% and 4%. For the same compound, the “Population Membrane Permeable-Phenotype (%)” value [2] was 5% and 3%, the “Population Mitochondria Different-Phenotype (%)” value [2] was 34% and 53% and the “Population Mitotic Cells (%)” value [2] was 27% and 58%. The “Population Normal (%)” value [2] was 92% and 95%, the “Population Pyknosed Nuclei (%)” value [2] was 21% and 12% and the “Population Tubulin-Different-Phenotype (%)” value [2] was 93% and 97%. For the same compound, the “Total Cell Count” value [2] was 433 and 482, the “Population Apoptotic (%)” value [3] was 36% and 63% and the “Population Fragmented Nuclei (%)” value [3] was 8% and 5%. For the same compound, the “Population Healthy Nuclei (%)” value [3] was 83%, the “Population Hoechst High Intensity Objects (%)” value [3] was 7% and 9% and the “Population Membrane Permeable-Phenotype (%)” value [3] was 5% and 2%. For the same compound, the “Population Mitochondria Different-Phenotype (%)” value [3] was 4% and 8%, the “Population Mitotic Cells (%)” value [3] was 63% and 36% and the “Population Normal (%)” value [3] was 92% and 90%. The “Population Pyknosed Nuclei (%)” value [3] was 7% and 11%, the “Population Tubulin-Different-Phenotype (%)” value [3] was 51% and 38% and the “Total Cell Count” value [3] was 1157 and 707. For the same compound, the “Population Apoptotic (%)” value [4] was 70% and 54%, the “Population Fragmented Nuclei (%)” value [4] was 2% and 4% and the “Population Healthy Nuclei (%)” value [4] was 83% and 85%. For the same compound, the “Population Hoechst High Intensity Objects (%)” value [4] was 9% and 5%, the “Population Membrane Permeable-Phenotype (%)” value [4] was 6% and 3% and the “Population Mitochondria Different-Phenotype (%)” value [4] was 31% and 55%. For the same compound, the “Population Mitotic Cells (%)” value [4] was 29% and 45%, the “Population Normal (%)” value [4] was 90% and 94% and the “Population Pyknosed Nuclei (%)” value [4] was 14% and 10%. For the same compound, the “Population Tubulin-Different-Phenotype (%)” value [4] was 90% and 94%, the “Total Cell Count” value [4] was 529 and 537 and the “Population Fragmented Nuclei (%)” value [5] was 16% and 10%. For the same compound, the “Population Healthy Nuclei (%)” value [5] was 80% and 86%, the “Population Hoechst High Intensity Objects (%)” value [5] was 9% and the “Population Membrane Permeable-Phenotype (%)” value [5] was 8% and 3%. The “Population Mitochondria Different-Phenotype (%)” value [5] was 0% and 1%, the “Population Mitotic Cells (%)” value [5] was 91% and 68% and the “Population Normal (%)” value [5] was 90%. The “Population Pyknosed Nuclei (%)” value [5] was 2% and 3%, the “Population Tubulin-Different-Phenotype (%)” value [5] was 30% and 21% and the “Total Cell Count” value [5] was 2926 and 1423. The “Population Apoptotic (%)” value [6] was 45% and 43%, the “Population Fragmented Nuclei (%)” value [6] was 5% and 8% and the “Population Healthy Nuclei (%)” value [6] was 87% and 85%. For the same compound, the “Population Hoechst High Intensity Objects (%)” value [6] was 6%, the “Population Membrane Permeable-Phenotype (%)” value [6] was 6% and 10% and the “Population Mitochondria Different-Phenotype (%)” value [6] was 39% and 15%. The “Population Mitotic Cells (%)” value [6] was 55% and 56%, the “Population Normal (%)” value [6] was 93% and the “Population Pyknosed Nuclei (%)” value [6] was 6% and 5%. The “Population Tubulin-Different-Phenotype (%)” value [6] was 93% and 82% and the “Total Cell Count” value [6] was 655 and 824.

Reference: ChEMBL document CHEMBL5303300, “EUbOPEN Chemogenomics Library - Multiplex” (2023)
